Bioassay records: PubChem BioAssay, several laboratories
HDAC3 inh = blocks human histone deacetylase 3; recombinant HDAC3, fluorogenic peptide/trypsin coupled, fluorescence; AID 2718; hit rate 0.15% among 320,000; inhibition, % at 8.3 µM; in the data active = inhibition above about 26%, passing the limit was not always enough; inconclusive = no clear call, values can overlap the other calls
SENP1 FRET inh = SENP1 (human) catalytic domain inhibition | recombinant SENP1 catalytic domain, CyPet-SUMO1-YPet FRET cleavage | AID 624204 | inhibition, % at 10 µM | hit rate 0.21% among 360,000 | Q9P0U3;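 active = inhibition at least 30% at 10 µM, raw YFP signal under a set limit, fluorescence ratio 0.5 to 1.5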
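Compound: 10 µM single point, 0.5% DMSO; Test system: hSENP1 catalytic domain, recombinant; Timing: 50 min reaction at room temperature; Technique: FRET, CFP and YFP emission; Control set: no-enzyme wells low, DMSO-plus-enzyme wells high control.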
AHR act = activators of human aryl hydrocarbon receptor; hit rate 2.5% among 320,000; AHR-responsive luciferase reporter cells, luminescence; P35869; activation, % at 5 µM; in the data active = activation above about 47%
Target sequence (P35869 whole entry, looked up): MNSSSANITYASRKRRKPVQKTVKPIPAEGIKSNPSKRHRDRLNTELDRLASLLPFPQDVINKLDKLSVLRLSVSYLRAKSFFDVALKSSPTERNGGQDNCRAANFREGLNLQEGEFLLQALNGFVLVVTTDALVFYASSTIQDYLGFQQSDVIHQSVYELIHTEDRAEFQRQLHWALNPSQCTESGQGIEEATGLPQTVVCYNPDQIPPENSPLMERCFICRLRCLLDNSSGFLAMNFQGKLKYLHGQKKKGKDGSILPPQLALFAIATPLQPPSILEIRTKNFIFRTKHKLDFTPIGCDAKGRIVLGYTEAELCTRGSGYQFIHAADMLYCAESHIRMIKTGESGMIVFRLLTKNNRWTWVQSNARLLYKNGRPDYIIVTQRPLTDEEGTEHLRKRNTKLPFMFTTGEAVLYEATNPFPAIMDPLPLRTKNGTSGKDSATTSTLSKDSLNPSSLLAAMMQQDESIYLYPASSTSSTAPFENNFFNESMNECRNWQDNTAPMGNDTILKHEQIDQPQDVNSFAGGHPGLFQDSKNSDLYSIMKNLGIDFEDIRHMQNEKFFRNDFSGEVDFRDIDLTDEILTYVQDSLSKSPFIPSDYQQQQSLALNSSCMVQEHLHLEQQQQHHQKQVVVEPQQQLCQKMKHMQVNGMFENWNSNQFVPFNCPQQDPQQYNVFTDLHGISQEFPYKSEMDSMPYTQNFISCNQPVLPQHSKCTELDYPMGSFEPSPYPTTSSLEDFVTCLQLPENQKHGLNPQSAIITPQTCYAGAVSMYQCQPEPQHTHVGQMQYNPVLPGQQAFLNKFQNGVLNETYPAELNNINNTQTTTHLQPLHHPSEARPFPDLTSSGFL
M18AAP inhibitor = PfM18AAP enzyme inhibition | recombinant PfM18AAP, H-Glu-NHMec fluorogenic cleavage | inhibition, % at 7.35 µM | hit rate 1.2% among 290,000 | AID 1822;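 active = inhibition above the campaign mean inhibition over all tested compounds plus 3 SD, cut at about 28% in these data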
GAA850 FXN act = activators of GAA850 frataxin (FXN) promoter | HEK293 lucGAA850 FXN promoter luciferase reporter, 24 h; percent of 10 µM SAHA response | activation, % at 6 µM | hit rate 0.56% among 360,000 | AID 540364;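 active = activation above the average of all compounds screened plus 3 SD, cutoff fixed separately per campaign, cut at about 7.5% in these data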
CTSL1 counter = counter-screen for PFM18AAP inhibitors: inhibitors of F. hepatica cathepsin L1 | recombinant F. hepatica cathepsin L1, Z-Leu-Arg-MCA fluorescence | inhibition, % at 5.96 µM | hit rate 0.49% among 300,000;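 active = inhibition above the mean of all tested compounds plus 3 SD, set per screening campaign, cut at about 17% in these data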
Hits are given with their value; . = inactive; ? = inconclusive; / = not tested or not shown. Compounds with a hit are over-represented: about 4.2% of the library has one in this group of screens.

SMILES	HDAC3 inh	SENP1 FRET inh	AHR act	M18AAP inhibitor	GAA850 FXN act	CTSL1 counter
CCn1c(SCC(=O)OCc2ccccc2)nc2c1c(=O)n(C)c(=O)n2C	32	.	.	.	.	.
CCc1ccc(C(=O)NCc2cnn(C)c2)s1	/	.	.	.	.	.
CCOC(=O)c1c(NC(=O)CCS(=O)(=O)c2ccccc2)sc2c1CC(C)(C)NC2(C)C	.	.	.	.	.	39
O=C(N=C1N=C2C=CC(Br)=CN2Cc2ccccc21)c1ccc([N+](=O)[O-])cc1[N+](=O)[O-]	.	.	94	.	.	.
C[n+]1c2n(c3ccccc31)N=C(c1ccc(Cl)cc1)CS2	55	.	64	.	.	.
CCn1c(=O)cc(OCC(=O)Nc2ccccc2C#N)c2ccccc21	.	.	73	.	.	.
CCCS(=O)(=O)NC(=O)C1(C)CCCN(C(=O)c2ccc(C(=O)OC)cc2)C1 (centres undefined)	/	.	/	/	.	/
CC(=O)C12OC(C)(C)OC1CC1C3CCC4=CC(=O)C=CC4(C)C3(F)C(O)CC12C (centres undefined)	/	.	/	/	.	/
CCN1CCN(C(=O)/C=C/c2cccc(Cl)c2)CC1	.	.	.	.	.	.
O=C(CCO)c1ccc(O)cc1	.	.	.	56.1	.	.
COc1cc(C(=O)N/N=C2\CCS(=O)(=O)c3ccc(F)cc32)cc(OC)c1OC	.	.	.	.	.	.
COc1ccc(OC)c(S(=O)(=O)ON2C(=O)c3ccccc3C2=O)c1	37	.	.	.	.	.
COc1ccccc1C1CCN(C(=O)c2cccc([N+](=O)[O-])c2)CC1	.	.	.	.	.	.
COC(=O)c1[nH]c2ccc(Br)cc2c1NC(=O)CN1CCCc2ccccc21	.	.	47.7	.	.	.
CCC(=O)N1CCCC(C(=O)c2ccc(-c3ccccc3)cc2)C1 (centres undefined)	.	.	.	.	.	.
COc1cc(OC)cc(-c2nc3cc(C)ccc3o2)c1	.	.	57.6	.	.	.
CN=c1scc(-c2cccs2)n1/N=C/c1ccccc1O	.	.	.	.	.	.
CCCSc1nnc(NC(=O)CSc2sc3c(O)cc(=O)[nH]c3c2C#N)s1	.	.	.	.	.	.
Cn1c(-[n+]2c(-c3ccccc3)cc(-c3ccccc3)cc2-c2ccccc2)nc2c([N+](=O)[O-])cccc21	.	.	68	.	.	.
Cn1c2ccccc2c(=O)n2c(=O)c3ccccc3cc12	.	/	.	.	/	107.4
CC(C)CCOCC(O)CCC(=O)NNC(=S)Nc1ccccc1 (centres undefined)	.	.	.	.	.	.
COc1cccc(C(C(=O)NC2CCCC2)N(C(=O)CNC(=O)c2ccco2)c2cccnc2)c1 (centres undefined)	.	.	.	.	.	.
CCCCn1c(N)c(N(CCOC)C(=O)c2cc(Cl)nc3ccccc23)c(=O)[nH]c1=O	.	.	.	/	.	.
CCN(CC)C(=O)CSc1nc(-c2ccco2)cc(C(F)(F)F)c1C#N	.	.	.	.	.	.
Cc1ccc(-c2csc(NCCc3nc4cc(Cl)c(Cl)cc4n3CCCO)n2)cc1	.	.	.	/	.	.
SMILES	HDAC3 inh	SENP1 FRET inh	AHR act	M18AAP inhibitor	GAA850 FXN act	CTSL1 counter
COc1cc(OC)cc(C(=O)Nc2c(F)cccc2F)c1	.	.	59.0	.	.	.
COc1cccc(C(C[N+](=O)[O-])c2c(C)[nH]n(-c3ccccc3)c2=O)c1 (centres undefined)	.	.	.	39	.	101
CCOC(=O)c1ccc(NC(=O)Nc2ccc(OC)c(OC)c2)cc1	.	.	.	.	.	.
CN(CC(=O)Nc1cccc(F)c1)C(=O)c1ccc(NC2CC2)c([N+](=O)[O-])c1	.	.	.	/	.	.
CCCn1c(=O)c(C(=O)NCCc2ccccc2)c(O)c2ccccc21	.	.	.	.	.	.
Cc1nc(Nc2ccccc2)sc1C(=O)Nc1ccccc1	.	.	.	.	.	.
COc1ccc(S(=O)(=O)N(C)C[C@@H]2Oc3cc(Br)ccc3S(=O)(=O)N([C@H](C)CO)C[C@@H]2C)cc1	/	.	/	/	.	/
CCCNC(=O)N(C)C[C@@H]1Oc2cc(C#CC(C)(C)O)ccc2S(=O)(=O)N([C@H](C)CO)C[C@H]1C	/	.	/	/	.	/
Cc1ccc(-c2nc3n(n2)Cc2ccccc2-3)cc1	.	.	.	.	.	.
COc1ccc(O)c(/C=N/Nc2nc(C)cc(-c3ccccc3)n2)c1	?	.	.	/	.	.
COc1ccc(OC)c(/C=N/Nc2cc(C)nc(N3CCOCC3)n2)c1	.	.	67.8	.	.	.
CCC1Nc2ncnc(N3CCN(c4ccccn4)CC3)c2N(Cc2ccc(Cl)cc2)C1=O (centres undefined)	.	.	.	/	.	.
Cc1cccc(-c2ccc3c(c2)C2CC3CCN2)c1 (centres undefined)	/	.	/	/	.	/
COC(=O)c1cc(OC)c(OC)cc1NCC(=O)Nc1ccc(C)cc1	/	.	.	.	.	.
Cc1ccc(-c2nn3c(C)nnc3s2)cc1NC(=O)C(C)C	.	.	.	.	.	.
CC(C)=CCC/C(C)=C/COc1c2occc2cc2ccc(=O)oc12	/	.	69.3	/	.	/
O=C(COC(=O)c1ccccc1Br)Nc1cccnc1Cl	.	.	.	/	.	/
COc1ccc(-c2csc(NC(CO)c3nc4ccccc4n3CCCO)n2)cc1 (centres undefined)	.	.	55.4	/	.	.
O=C(Nc1c(Cl)cc(Cl)cc1-c1nc2ccccc2s1)c1ccc(Br)o1	.	.	61	.	.	.
COc1cc2c(cc1NC(=O)c1cccc([N+](=O)[O-])c1)oc1ccccc12	.	.	58	.	.	.
COc1cc(OC)cc(C(=O)NC(=S)NCCc2ccccc2)c1	.	.	69.1	.	.	.
COc1cc(/C=N\Nc2nc3ccccc3[nH]2)cc(OC)c1OC	.	.	50	.	.	.
CC(Nc1nc(-c2ccc(F)cc2)cs1)c1nc2cc(Cl)c(Cl)cc2n1CCCO (centres undefined)	.	.	71.7	/	.	.
CCN(CC)C(=O)CSc1nc2ncccc2[nH]1	.	.	.	.	.	18.6
COc1ccccc1-c1sc2cc3c(cc2c1C#Cc1cncn1C)OCO3	.	.	65.0	/	.	/
SMILES	HDAC3 inh	SENP1 FRET inh	AHR act	M18AAP inhibitor	GAA850 FXN act	CTSL1 counter
CC(=O)c1c(C)[nH]c(C(=O)CSc2nnc(-c3ccco3)n2Cc2ccccc2)c1C	.	.	69	.	.	.
COc1cc(OC)cc(C(=O)NC(=S)Nc2cccnc2)c1	.	.	.	.	.	.
COc1ccc(C(C)=O)cc1CC1(C)C(=O)Nc2ccc(OC(F)(F)F)cc21 (centres undefined)	/	.	/	/	.	/
COc1ccc(C2=Nn3c([n+](C)c4ccccc43)SC2)cc1	31	.	59	.	.	.
Cc1nc(SCC(=O)N2CCCC2=O)c2c(C)c(C)sc2n1	/	.	/	/	.	/
COc1ccnc(CSC(N)=Nc2cccc(C(F)(F)F)c2)c1	.	.	55.4	.	.	.
Cc1ccc2c(c1)c1c3n2CCN(CC#N)C3CCC1 (centres undefined)	.	.	.	.	.	.
